Source: paper PMC4433557 (ACS chemical biology, 2015)
One block for each molecule: values may come before it. Where a SMILES comes first, the peptide text is derived from it. Where no end group is shown, it is not given here. [ ]: non-standard residue; d: D form. Phe(4-F) = N[C@@H](Cc1ccc(F)cc1)C(=O)O; pS = N[C@@H](COP(=O)(O)O)C(=O)O; βAla = NCCC(=O)O

Columns and labels:
BRCA1 (BRCT)2 = BRCA1 (BRCT)2 (Homo sapiens, UniProt P38398); assay: isothermal titration calorimetry with TR-; type: binding; conditions: ITC
[1] = tested on: phospho-CtIP and BRCA1 (BRCT)2; assay: pull down-western of phospho-CtIP-myc from cell lysates with BRCA1; type: binding; conditions: synthesized peptide, increasing concentrations
[2] = molecular target: BRCA1 (BRCT)2 (thioredoxin-(BRCT)2 fusion) (Homo sapiens, UniProt P38398); assay: competition fluorescence polarization assay against FAM-β-A-pSPTF-NH2; type: binding
In short: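 Competition fluorescence polarization: 20 nM FAM-β-A-pSPTF tracer plus 2.7 μM thioredoxin-(BRCT)2 fusion, titrated with variable concentrations of test peptide. IC50 obtained by fitting a four-parameter logistic equation.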

[3] = molecular target: BACH1-derived tetrapeptide (Homo sapiens) (UniProt Q9BX63); conditions: cited from earlier work
BACH1-derived tetrapeptide (Homo sapiens), sequence (Q9BX63 whole entry, looked up, tested part not stated): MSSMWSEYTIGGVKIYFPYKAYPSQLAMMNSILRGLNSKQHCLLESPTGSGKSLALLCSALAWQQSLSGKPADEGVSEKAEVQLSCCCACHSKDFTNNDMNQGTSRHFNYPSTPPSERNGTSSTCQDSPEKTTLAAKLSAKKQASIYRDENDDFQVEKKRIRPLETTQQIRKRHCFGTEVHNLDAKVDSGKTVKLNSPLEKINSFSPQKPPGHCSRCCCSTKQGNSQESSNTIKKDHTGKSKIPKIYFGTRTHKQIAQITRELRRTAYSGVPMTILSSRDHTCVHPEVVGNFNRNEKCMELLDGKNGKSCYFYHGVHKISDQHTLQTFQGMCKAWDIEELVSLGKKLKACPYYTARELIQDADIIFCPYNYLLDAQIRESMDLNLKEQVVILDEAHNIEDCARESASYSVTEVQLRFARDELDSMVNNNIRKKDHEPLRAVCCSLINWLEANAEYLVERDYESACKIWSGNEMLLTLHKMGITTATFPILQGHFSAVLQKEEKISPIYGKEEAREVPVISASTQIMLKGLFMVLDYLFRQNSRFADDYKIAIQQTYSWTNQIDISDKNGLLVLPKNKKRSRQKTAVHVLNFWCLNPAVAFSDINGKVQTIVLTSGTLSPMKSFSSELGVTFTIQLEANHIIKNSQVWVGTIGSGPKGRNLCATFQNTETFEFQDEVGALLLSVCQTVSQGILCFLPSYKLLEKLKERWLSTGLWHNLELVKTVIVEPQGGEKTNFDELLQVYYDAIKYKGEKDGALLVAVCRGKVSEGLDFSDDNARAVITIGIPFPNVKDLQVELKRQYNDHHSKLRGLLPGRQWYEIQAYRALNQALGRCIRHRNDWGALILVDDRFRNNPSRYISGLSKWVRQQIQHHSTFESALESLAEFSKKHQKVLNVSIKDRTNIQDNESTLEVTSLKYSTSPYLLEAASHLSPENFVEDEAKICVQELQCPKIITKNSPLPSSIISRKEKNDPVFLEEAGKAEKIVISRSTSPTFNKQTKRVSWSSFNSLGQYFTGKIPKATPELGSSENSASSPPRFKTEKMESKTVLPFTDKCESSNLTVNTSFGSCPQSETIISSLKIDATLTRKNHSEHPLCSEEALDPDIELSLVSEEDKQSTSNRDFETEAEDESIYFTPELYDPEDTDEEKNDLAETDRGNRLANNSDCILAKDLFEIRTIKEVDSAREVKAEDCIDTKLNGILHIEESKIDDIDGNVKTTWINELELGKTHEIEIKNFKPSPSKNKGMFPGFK

GST-BRCA1 (BRCT)2 N1774A = assay: fluorescence polarization binding to GST-BRCA1; set-up: species or system human; conditions: FP; FITC-BACH1 peptide
In short: (§1)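 Direct fluorescence polarization of GST-BRCA1 (BRCT)2 point mutants and wild type, using either the labelled BACH1 phosphopeptide (FITC-[…]-NH2) or FAM-β-Ala-labelled test peptide as probe. KD for each mutant was determined by FP, then normalized to the wild-type GST-(BRCT)2 KD.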

GST-BRCA1 (BRCT)2 S1655A = assay: fluorescence polarization binding to GST-BRCA1; set-up: species or system human; conditions: FP; fluorescent peptides FAM-β-Ala-8.6 or FITC-BACH1 peptide
In short: as §1

GST-BRCA1 (BRCT)2 K1702M = assay: fluorescence polarization binding to GST-BRCA1; set-up: species or system human; conditions: FP; FITC-BACH1 peptide
In short: as §1

GST-BRCA1 (BRCT)2 E1698A = assay: fluorescence polarization binding to GST-BRCA1; set-up: species or system human; conditions: FP; FITC-BACH1 peptide
In short: as §1

[4] = molecular target: thioredoxin-(BRCT)2 fusion (human) (UniProt P38398); assay: fluorescence polarisation
[5] = molecular target: thioredoxin-(BRCT)2 fusion (human) (UniProt P38398); assay: ITC
[6] = molecular target: GST-BRCA1 (BRCT)2 K1702M (human) (UniProt P38398); assay: fluorescence polarisation

binding after substitution of the two 4FPhe with Phe (BRCA1 (BRCT)2): did not significantly abrogate binding
Molecule: 8.6 Nat: peptide 8.6 with the two 4FPhe substituted with Phe (MCTIDFDEYRFRKT)
blocking of binding of phospho-CtIP and BRCA1 in cell lysates [1]: able to block the binding

fold lower KD than peptide 8.6 (BRCA1 (BRCT)2; 25 °C, pH 7.4, TR-(BRCT)2 20 uM, peptide 214 μM): 10 fold
Molecule: 8.6E8pS: mutant of peptide 8.6 containing the Glu to pSer mutation (MCTID[Phe(4-F)]D[pS]YR[Phe(4-F)]RKT)

IC50 [2]: 24 ± 2 µM
Molecule: CC[C@H](C)[C@H](NC(=O)[C@H](Cc1ccc(F)cc1)NC(=O)[C@H](CC(=O)O)NC(=O)[C@H](CC(N)=O)NC(=O)[C@H](CS)NC(=O)[C@H](CCSC)NC(C)=O)C(=O)N[C@@H](Cc1ccc(F)cc1)C(=O)N[C@@H](CCCNC(=N)N)C(=O)N[C@@H](CCCNC(=N)N)C(=O)N[C@@H](CO)C(=O)N[C@H](C(=O)N[C@@H](Cc1ccc(F)cc1)C(=O)N[C@@H](CCCNC(=N)N)C(=O)N[C@@H](C)C(N)=O)[C@@H](C)O [8.1] (Ac-MCND[Phe(4-F)]I[Phe(4-F)]RRST[Phe(4-F)]RA-NH2)

IC50 [2]: 49 ± 5 µM
Molecule: CC[C@H](C)[C@H](NC(=O)[C@H](Cc1ccc(F)cc1)NC(=O)[C@H](CC(=O)O)NC(=O)[C@H](CO)NC(=O)[C@H](CS)NC(=O)[C@H](CCSC)NC(C)=O)C(=O)N[C@@H](Cc1ccc(F)cc1)C(=O)N[C@@H](CO)C(=O)N[C@@H](CCCNC(=N)N)C(=O)N[C@@H](CCCNC(=N)N)C(=O)N[C@H](C(=O)N[C@@H](Cc1ccc(O)cc1)C(=O)N[C@H](C(=O)N[C@@H](Cc1ccc(F)cc1)C(N)=O)[C@@H](C)O)[C@@H](C)O [8.2] (Ac-MCSD[Phe(4-F)]I[Phe(4-F)]SRRTYT[Phe(4-F)]-NH2)

Molecule: CSCC[C@H](NC(C)=O)C(=O)N[C@@H](CS)C(=O)N[C@@H](Cc1ccc(O)cc1)C(=O)N[C@@H](CC(=O)O)C(=O)N[C@@H](Cc1ccc(F)cc1)C(=O)N[C@@H](CC(=O)O)C(=O)N[C@H](C(=O)N[C@H](C(=O)N[C@@H](CC(N)=O)C(=O)N[C@@H](CC(=O)O)C(=O)N[C@@H](Cc1c[nH]cn1)C(=O)N[C@H](C(=O)N[C@@H](Cc1ccc(F)cc1)C(N)=O)[C@@H](C)O)[C@@H](C)O)[C@@H](C)O [8.5] (HELM PEPTIDE1{[ac].M.C.Y.D.[O=C([C@H](Cc1ccc(F)cc1)N[*:1])[*:2]].D.T.T.N.D.H.T.[O=C([C@H](Cc1ccc(F)cc1)N[*:1])[*:2]].[am]}$$$$V2.0)
IC50 [2]: 26 ± 2 µM

Molecule: BRCA1 BRCT2 (from UniProt P38398)
Kd [3]: 0.19 µM

change in affinity, N1774A versus wild type (GST-BRCA1 (BRCT)2 N1774A): no significant change in affinity
binding to S1655A mutant versus wild type (GST-BRCA1 (BRCT)2 S1655A): completely abolished recognition
binding to K1702M mutant versus wild type (GST-BRCA1 (BRCT)2 K1702M): completely abolished recognition
change in affinity, E1698A versus wild type (GST-BRCA1 (BRCT)2 E1698A): no significant change in affinity
Molecule: FITC-SRSTpSTPFNK-NH2 [pSer peptide]

Molecule: Y9A: Tyr to Ala mutant of peptide 8.6 (MCTID[Phe(4-F)]DEAR[Phe(4-F)]RKT)
competitive binding of alanine mutant relative to wild-type 8.6 ([2]; competition FP, TR-BRCA1 (BRCT)2 2.5 μM, FAM-β-Ala-pSPTF-NH2 20 nM): competed more effectively for binding than the wild-type 8.6

IC50 [4]: 10 µM
Kd [5]: 3.7 µM
dH (printed as a magnitude; the paper calls it negative) [5]: 24.6 kcal/mol
B1: peptide 8.6 (peptide)
peptide: MCTIDFDEYRFRKT
HELM: PEPTIDE1{[ac].M.C.T.I.D.[O=C([C@H](Cc1ccc(F)cc1)N[*:1])[*:2]].D.E.Y.R.[O=C([C@H](Cc1ccc(F)cc1)N[*:1])[*:2]].R.K.T.[am]}$$$$V2.0
SMILES: CC[C@H](C)[C@H](NC(=O)[C@@H](NC(=O)[C@H](CS)NC(=O)[C@H](CCSC)NC(C)=O)[C@@H](C)O)C(=O)N[C@@H](CC(=O)O)C(=O)N[C@@H](Cc1ccc(F)cc1)C(=O)N[C@@H](CC(=O)O)C(=O)N[C@@H](CCC(=O)O)C(=O)N[C@@H](Cc1ccc(O)cc1)C(=O)N[C@@H](CCCNC(=N)N)C(=O)N[C@@H](Cc1ccc(F)cc1)C(=O)N[C@@H](CCCNC(=N)N)C(=O)N[C@@H](CCCCN)C(=O)N[C@H](C(N)=O)[C@@H](C)O

fold lower KD than peptide 8.6 [5]: 10 fold
Molecule: MCTID[Phe(4-F)]D[pS]YR[Phe(4-F)]RKT [peptide 8.6E8pS]

fold reduction in binding against wild-type GST-BRCA1 (BRCT)2 [6]: 6 fold
Molecule: {FAM-βAla}-MCTIDFDEYRFRKT-NH2 [FAM-β-Ala-…-NH2]
